Measurements published in ChEMBL document CHEMBL1139397, “Thiazolidinone CFTR inhibitors with improved water solubility identified by structure-activity analysis” (Bioorg Med Chem, 2008).
Active and inactive are the calls of the source. The rule behind the calls is not given here.

Assays:
Type in all cases: cell-based
[1] = target: Cystic fibrosis transmembrane conductance regulator (Homo sapiens, UniProt P13569); assay: Inhibition of human wild type CFTR expressed in rat FRT cells assessed as chloride current by short-circuit current measurements
Summary of the method: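 FRT cells stably expressing human wildtype CFTR were grown on filters to >1,000 Ω·cm2. Basolateral membrane permeabilized with amphotericin B (250 μg/ml, 30 min). Apical Cl− current was measured under a gradient: basolateral 130 mM NaCl buffer, pH 7.3; apical 65 mM NaCl replaced by gluconate. Solutions at 37 °C under 95% O2/5% CO2. CFTR activated with 100 μM CPT-cAMP, then inhibitor added at increasing concentrations. IC50 fitted from concentration-inhibition data.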

[2] = Cytotoxicity against rat FRT cells assessed as cell viability at 20 uM after 48 hrs by crystal violet staining
Summary of the method: (§1)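 Confluent FRT monolayers exposed to compound for 2 days. Cells were then washed three times, fixed for 30 min and stained with 0.5% crystal violet for 10 min. Dye was extracted in Sorenson's buffer (0.1 M sodium citrate, 50% ethanol, pH 4.2) and read at 650 nm. Percent staining was taken from 8 replicate wells relative to cell-free blanks and vehicle-treated cells.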

[3] = Cytotoxicity against rat FRT cells assessed as cell viability at 50 uM after 48 hrs by crystal violet staining; summary of the method: as §1

SMILES: O=C(O)c1ccc(/C=C2\SC(=S)N(Cc3cccc(C(F)(F)F)c3)C2=O)cc1
- Activity [1]: inactive

SMILES: Cc1cccc(N2C(=O)/C(=C/c3ccc(C(=O)O)cc3)SC2=S)c1C
- IC50 [1]: 7 µM

SMILES: O=C(O)c1ccc(-n2cc(-c3ccc(C(F)(F)F)cc3)nn2)cc1
- Activity [1]: inactive

SMILES: O=C(O)c1cccc(/C=C2\SC(=S)N(c3ccc(F)c(C(F)(F)F)c3)C2=O)c1
- IC50 [1]: 5 µM

SMILES: O=C1/C(=C/c2ccc(O)cc2)SC(=S)N1c1cccc(C(F)(F)F)c1
- IC50 [1]: 24 µM

SMILES: O=C(NCCO)c1ccc(/C=C2\SC(=S)N(c3cccc(C(F)(F)F)c3)C2=O)cc1
- Activity [1]: inactive

SMILES: O=C1/C(=C/c2ccc(S(=O)(=O)O)cc2S(=O)(=O)O)SC(=S)N1c1cccc(C(F)(F)F)c1
- IC50 [1]: 50 µM

SMILES: O=C1/C(=C/c2ccc(O)c(O)c2)SC(=S)N1c1cccc(C(F)(F)F)c1
- Activity [1]: inactive

SMILES: COc1cc(Br)ccc1/C=C1\SC(=S)N(c2cccc(C(F)(F)F)c2)C1=O
- Activity [1]: inactive

SMILES: NCCNC(=O)c1ccc(/C=C2\SC(=S)N(c3cccc(C(F)(F)F)c3)C2=O)cc1
- Activity [1]: inactive

SMILES: O=C(O)c1cc(/C=C2\SC(=S)N(c3ccccc3C(F)(F)F)C2=O)ccc1O
- IC50 [1]: 14 µM

SMILES: O=C(O)c1ccc(/C=C2\SC(=S)N(c3ccc(Cl)c(C(F)(F)F)c3)C2=O)cc1
- IC50 [1]: 15 µM

SMILES: O=C(O)c1ccc(CC2SC(=S)N(c3cccc(C(F)(F)F)c3)C2=O)cc1 (stereo unspecified)
- IC50 [1]: 27 µM

SMILES: O=C(O)c1ccc(/C=C2\SC(=S)N(c3ccccc3C(F)(F)F)C2=O)cc1
- IC50 [1]: 12 µM

SMILES: COc1ccc(/C=C2\SC(=S)N(c3cccc(C(F)(F)F)c3)C2=O)cc1
- Activity [1]: inactive

SMILES: O=C1/C(=C/c2ccc(-c3nn[nH]n3)cc2)SC(=S)N1c1cccc(C(F)(F)F)c1
- Activity [2]: 87%
- Activity [3]: 73%

SMILES: O=C(O)c1cc(/C=C2\SC(=S)N(c3cccc(C(F)(F)F)c3)C2=O)ccc1O
- IC50 [1]: 1.4 µM

SMILES: O=C(O)c1ccc(SC2CC(=O)N(c3cccc(C(F)(F)F)c3)C2=O)cc1 (stereo unspecified)
- IC50 [1]: 7 µM

SMILES: O=C(O)c1cc(/C=C2\SC(=S)N(c3ccc(C(F)(F)F)cc3)C2=O)ccc1O
- IC50 [1]: 25 µM

SMILES: O=C(O)c1ccccc1/C=C1\SC(=S)N(c2ccc(C(F)(F)F)cc2)C1=O
- IC50 [1]: 20 µM

SMILES: O=C1/C(=C/c2cc(Br)c(O)c(Br)c2O)SC(=S)N1c1cccc(C(F)(F)F)c1
- IC50 [1]: 8 µM

SMILES: O=C(O)c1ccc(/C=C2\SC(=S)N(c3cccc(C(F)(F)F)c3)C2=O)cc1
- Activity [2]: 86%

SMILES: O=C(O)c1ccc(Nc2nnc(-c3cccc(C(F)(F)F)c3)s2)cc1
- Activity [1]: inactive

SMILES: NC(=O)c1ccc(/C=C2\SC(=S)N(c3cccc(C(F)(F)F)c3)C2=O)cc1
- Activity [1]: inactive

SMILES: O=C(O)c1cccc(/C=C2\SC(=S)N(c3ccc(C(F)(F)F)cc3)C2=O)c1
- IC50 [1]: 13 µM

SMILES: O=C(O)c1ccc(/C=C2\SC(=S)N(c3cc(C(F)(F)F)ccc3Cl)C2=O)cc1
- IC50 [1]: 20 µM

SMILES: O=C1/C(=C/c2cc(Br)c(O)c(Br)c2)SC(=S)N1c1cccc(C(F)(F)F)c1
- IC50 [1]: 7 µM

SMILES: Cc1c(N2C(=O)/C(=C/c3ccc(C(=O)O)cc3)SC2=S)cccc1C(F)(F)F
- Activity [2]: 89%
- Activity [3]: 72%

SMILES: O=C(O)c1ccc(-n2cc(-c3cccc(C(F)(F)F)c3)nn2)cc1
- Activity [1]: inactive

SMILES: O=C(O)c1cccc(/C=C2\SC(=S)N(c3ccccc3C(F)(F)F)C2=O)c1
- IC50 [1]: 19 µM

SMILES: O=C(O)c1cc(Nc2nnc(-c3cccc(C(F)(F)F)c3)s2)ccc1O
- Activity [1]: inactive

SMILES: O=C1C(C(=S)Nc2ccc(S(=O)(=O)O)o2)SC(=S)N1c1cccc(C(F)(F)F)c1 (stereo unspecified)
- IC50 [1]: 27 µM

SMILES: O=C(O)c1ccc(NC(=S)C2SC(=S)N(c3cccc(C(F)(F)F)c3)C2=O)cc1 (stereo unspecified)
- IC50 [1]: 9 µM

SMILES: O=C(O)c1cc(Nc2nc(-c3cccc(C(F)(F)F)c3)cs2)ccc1O
- IC50 [1]: 32 µM

SMILES: O=C(O)c1ccccc1/C=C1\SC(=S)N(c2cccc(C(F)(F)F)c2)C1=O
- IC50 [1]: 15 µM

SMILES: O=C1/C(=C/c2ccncc2)SC(=S)N1c1cccc(C(F)(F)F)c1
- IC50 [1]: 28 µM

SMILES: O=C(O)c1cccc(/C=C2\SC(=S)N(c3cccc(C(F)(F)F)c3)C2=O)c1
- IC50 [1]: 1.5 µM

SMILES: O=C1/C(=C/c2cc(O)c(O)c(O)c2)SC(=S)N1c1cccc(C(F)(F)F)c1
- IC50 [1]: 11 µM

SMILES: CCOC(=O)c1ccc(/C=C2\SC(=S)N(c3cccc(C(F)(F)F)c3)C2=O)cc1
- Activity [1]: inactive

SMILES: O=C(O)c1ccc(/C=C2\SC(=S)N(c3cc(C(F)(F)F)cc(C(F)(F)F)c3)C2=O)cc1
- IC50 [1]: 14 µM

SMILES: O=C(O)c1ccc(Nc2nc(-c3cccc(C(F)(F)F)c3)cs2)cc1
- IC50 [1]: 28 µM

SMILES: COc1c(Br)cc(/C=C2\SC(=S)N(c3cccc(C(F)(F)F)c3)C2=O)c(O)c1Br
- Activity [1]: inactive

SMILES: O=C(O)c1ccc(/C=C2\SC(=S)N(c3ccc(F)c(C(F)(F)F)c3)C2=O)cc1
- IC50 [1]: 1.5 µM

SMILES: CC(=O)OCOC(=O)c1ccc(/C=C2\SC(=S)N(c3cccc(C(F)(F)F)c3)C2=O)cc1
- Activity [1]: inactive

SMILES: O=C1/C(=C/c2ccc(O)c(O)c2O)SC(=S)N1c1cccc(C(F)(F)F)c1
- IC50 [1]: 28 µM

SMILES: O=C(O)c1ccc(NC2=C(Cl)C(=O)N(c3cccc(C(F)(F)F)c3)C2=O)cc1
- IC50 [1]: 36 µM

SMILES: O=C1/C(=C/c2ccc(S(=O)(=O)O)cc2)SC(=S)N1c1cccc(C(F)(F)F)c1
- IC50 [1]: 29 µM

SMILES: O=C(O)c1ccc(/C=C2\SC(=S)N(c3ccc(C(F)(F)F)cc3)C2=O)cc1
- IC50 [1]: 15 µM

SMILES: O=C1S/C(=C\c2ccc(-c3nn[nH]n3)cc2)C(=O)N1c1cccc(C(F)(F)F)c1
- IC50 [1]: 17 µM

SMILES: O=C(O)c1ccc(/C=C2\SC(=O)N(c3cccc(C(F)(F)F)c3)C2=O)cc1
- Activity [2]: 93%
- Activity [3]: 91%

SMILES: Cc1cccc(N2C(=O)/C(=C/c3ccc(C(=O)O)cc3)SC2=S)c1
- IC50 [1]: 5 µM

SMILES: O=C(O)COc1cccc(/C=C2\SC(=S)N(c3cccc(C(F)(F)F)c3)C2=O)c1
- IC50 [1]: 30 µM

SMILES: O=C(O)c1ccccc1/C=C1\SC(=S)N(c2ccccc2C(F)(F)F)C1=O
- IC50 [1]: 18 µM
